Laboratory results: article PMC9075791 (RSC Advances, 2019)

How the values were obtained:
[1] = Cell-free aggregation assay; assay type: physicochemical; details: for Detected CAC: critical aggregation concentration, 1× HBSS, 20 mM HEPES, pH 7.2; for aggregator / non-aggregator in aggregation assay: real time dose responses
In short: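 Assay buffer (1× HBSS, 20 mM HEPES, pH 7.2) was equilibrated in wells of the RWG reader for 1 h. After a 2 min baseline, a compound dilution series (from DMSO stocks, maximum 1‰ final DMSO) was added and wavelength shift was recorded for 1 h. A DMSO range set the background. Responses at a fixed time were plotted against concentration to give the CAC. Each assay was run at least three times.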

[2] = cited from earlier work
HT-29 cells = test: DMR agonism assay; assay type: cell-based, Human
In short: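 HT-29 cells were grown in McCoy's 5A with 10% FBS at 37 °C/5% CO2. They were seeded on RWG biosensor plates for ~24 h to form a monolayer, washed, and held 1 h in HBSS/20 mM HEPES pH 7.2, or in the same buffer with tween-80 for detergent runs. After a 2 min baseline, test compound was added and DMR was monitored for 1 h. The background-corrected maximal amplitude was used. Two independent runs, each at least in duplicate (n = 4).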

Muscarinic M3 receptor = Muscarinic M3 receptor (Homo sapiens, UniProt P20309); test: DMR desensitization assay, M3; assay type: cell-based; details: HT-29 cells; active compounds at concentrations above 50 μM
Sequence of Muscarinic M3 receptor (P20309 whole entry): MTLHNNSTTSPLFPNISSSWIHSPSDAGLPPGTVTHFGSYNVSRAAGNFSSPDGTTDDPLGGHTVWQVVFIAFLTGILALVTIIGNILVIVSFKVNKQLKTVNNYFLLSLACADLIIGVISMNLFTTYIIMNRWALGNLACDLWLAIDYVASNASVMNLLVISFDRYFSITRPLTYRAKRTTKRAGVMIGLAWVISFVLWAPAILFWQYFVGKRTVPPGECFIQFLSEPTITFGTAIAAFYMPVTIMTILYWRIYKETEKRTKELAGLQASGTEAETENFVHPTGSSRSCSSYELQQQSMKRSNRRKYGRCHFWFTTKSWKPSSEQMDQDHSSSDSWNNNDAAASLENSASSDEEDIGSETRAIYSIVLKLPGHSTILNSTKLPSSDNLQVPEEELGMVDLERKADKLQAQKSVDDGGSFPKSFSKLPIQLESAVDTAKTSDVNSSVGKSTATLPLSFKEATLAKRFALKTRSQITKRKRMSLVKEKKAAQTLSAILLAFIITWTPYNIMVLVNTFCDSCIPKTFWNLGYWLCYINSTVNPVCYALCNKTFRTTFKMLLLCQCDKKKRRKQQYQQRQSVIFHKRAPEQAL

For O=c1cc(-c2ccc(O)c(O)c2)oc2cc(O)cc(O)c12 [Luteolin], which “Detected CAC” value [1] is on record?
The value was 1.6 µM.

What about the “Literature CAC detected by DLS” value [2] of the same compound?
Its value is <50 ([ref. 12]) μM.

Which results are given for O=c1c(O)c(-c2ccc(O)c(O)c2)oc2cc(O)cc(O)c12 [Quercetin]?
DMR response (HT-29 cells; at 100 μM): less than 100 pm; Detected CAC [1]: 5.7 µM; inhibition of the DMR response of acetylcholine against muscarinic M3 receptor (Muscarinic M3 receptor): false inhibited

With COc1cc(C2Oc3cc([C@H]4Oc5cc(O)cc(O)c5C(=O)[C@@H]4O)ccc3OC2CO)ccc1O (some centres unmarked) [Silybin] as the compound, how does the “Detected CAC” value [1] read?
Its value is 25.2 µM.

And the “Literature CAC detected by DLS” value [2]?
The value was 0.47 ([ref. 16]) μM.

With O=c1c(-c2ccc(O)cc2)coc2cc(O)cc(O)c12 [Genistein] as the compound, how does the “Detected CAC” value [1] read?
Its value is 42.8 µM.

What about the “Literature CAC detected by DLS” value [2] of the same compound?
Its value is <75 ([ref. 12]) μM.

Which results are given for COc1cc(/C=C/C(=O)CC(=O)/C=C/c2ccc(O)c(OC)c2)ccc1O [Curcumin]?
DMR response (in words) (HT-29 cells; to its solubility limit): barely triggered any cellular mass redistributions; Detected CAC [1]: 9.6 µM; aggregator / non-aggregator in aggregation assay [1]: aggregator; inhibition of the DMR response of acetylcholine against muscarinic M3 receptor (Muscarinic M3 receptor): did not inhibit; Literature CAC detected by DLS [2]: 17 ([ref. 16]) μM

For O=C(O)c1cccnc1 [Nicotinic acid], which “aggregator / non-aggregator in aggregation assay” value [1] is on record?
The value was “non-aggregator”.

For COc1cc(O)c2c(c1)C(=O)c1cc(C)cc(O)c1C2=O [Physcion], which “Detected CAC” value [1] is on record?
The value was “Undetected”.

What about the “Literature CAC detected by DLS” value [2] of the same compound?
The value was 0.32 ([ref. 16]) μM.
